Screening data from PubChem BioAssay.
The list is not random: actives were taken first. Their share in the collection is about 2.6%.
MEKK2mut PB1 HTS: MEK5 binding signal on mutant MEKK2 PB1, primary screen, biochemical, multiplex bead flow cytometry, Alexa488-MEK5 | percent response, % at 10 µM | AID 1530, 2009 | actives 0.35% (n = 290,000) | Alexa488-MEK5 binding to MEKK2 mutant; in the data active means percent response above about 24%, passing the limit was not always enough
Hep lipid drop: inhibitors of hepatocyte lipid droplet formation, primary screen, imaging, high-throughput imaging, BODIPY stain; inhibition, % at 6.5 µM; actives 0.4% (n = 240,000); AML12 mouse hepatocytes, oleate lipid droplets;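 active means lipid droplet intensity inhibited by at least 50%, with more than 500 cells counted; inconclusive means wells with under 300 cells, treated as cytotoxic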
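Material – AML12 mouse liver cells · Also added – oleate loading, 100 µM · Compound dosing – 6.5 µM single-point dosing · Times – overnight treatment with compound plus oleate · Measured by – fluorescence imaging, 20x objective, two fields per well · Read-out – percent inhibition of filter-corrected integrated lipid droplet intensity per well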
MEKK2wt PB1 HTS: modulators of MEK5 binding to wildtype MEKK2, primary screen, biochemical, multiplex bead flow cytometry, Alexa488-MEK5 | Mitogen-activated protein kinase kinase kinase 2 (Homo sapiens), Q9Y2U5 | Alexa488-MEK5 binding to MEKK2 WT; actives lie on both sides | binding response (% of control), % at 10 µM | actives 1.1% (n = 290,000) | AID 1531, 2009; in the data active means binding response below about 67% or above about 130%; inconclusive means no clear call, values can overlap the other calls; inactive means in between
MEKK3 PB1 HTS: modulators of MEKK3-MEK5 PB1 binding, primary screen, biochemical, wildtype MEKK3, multiplex bead flow cytometry, Alexa488-MEK5. AID 1529, 2009. Mitogen-activated protein kinase kinase kinase 3 (Homo sapiens), Q99759. actives 1.4% (n = 290,000). bead-based flow cytometry, Alexa488-MEK5 binding to MEKK3; actives lie on both sides; 0 = blocked by unlabeled MEK5, 100 = vehicle. binding response (% of control), % at 10 µM;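 active means binding response more than 3 SD above or below the average of its plate-row segment, actives on both sides; inconclusive means wells at one plate position flagged as instrument error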;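 further: Alexa488 bead fluorescence after subtracting the streptavidin-only scavenger bead signal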
Target sequence (Q99759 whole entry, looked up): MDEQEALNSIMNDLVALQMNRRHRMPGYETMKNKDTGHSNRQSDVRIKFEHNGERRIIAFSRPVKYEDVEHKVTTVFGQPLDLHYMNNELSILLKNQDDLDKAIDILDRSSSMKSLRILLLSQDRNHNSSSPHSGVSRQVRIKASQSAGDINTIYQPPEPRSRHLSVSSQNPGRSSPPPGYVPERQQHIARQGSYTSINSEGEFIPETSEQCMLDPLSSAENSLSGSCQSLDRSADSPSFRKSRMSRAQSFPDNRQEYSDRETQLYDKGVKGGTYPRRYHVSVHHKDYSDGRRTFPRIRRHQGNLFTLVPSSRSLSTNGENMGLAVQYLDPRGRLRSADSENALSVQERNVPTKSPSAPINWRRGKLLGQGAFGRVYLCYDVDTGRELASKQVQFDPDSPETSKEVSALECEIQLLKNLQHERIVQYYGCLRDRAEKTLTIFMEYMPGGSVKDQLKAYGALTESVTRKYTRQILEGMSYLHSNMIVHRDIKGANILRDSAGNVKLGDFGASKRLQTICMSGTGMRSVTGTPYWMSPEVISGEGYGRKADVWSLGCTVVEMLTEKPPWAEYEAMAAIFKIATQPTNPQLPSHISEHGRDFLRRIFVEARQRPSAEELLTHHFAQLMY
MEKK2wt confirm: modulators of MEK5 binding to wildtype MEKK2, confirmation, biochemical, single concentration, multiplex bead flow cytometry; shares compounds with MEKK3 PB1 HTS; Alexa488-MEK5 binding to MEKK2 WT; actives lie on both sides; binding response (% of control), % at 10 µM; actives 2.4% (n = 5,900); in the data active means binding response below about 16% or above about 210%; inactive means in between
MEKK2mut confirm: mutant MEKK2 PB1-MEK5 binding signal retest – biochemical, single concentration, multiplex bead flow cytometry, confirmation. shares compounds with MEKK3 PB1 HTS. Alexa488-MEK5 binding to MEKK2 mutant. percent response, % at 10 µM. actives 2% (n = 5,900). AID 1893, 2009; in the data active means percent response mostly above about 71%, no sharp cut-off; inactive means mostly below about 38%;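 further: higher means compound restores mutant binding toward wildtype level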
MEKK3 confirm: MEKK3 wild-type PB1 binding to MEK5, inhibitors, confirmation, biochemical, bead multiplex flow cytometry, single concentration, wildtype. shares compounds with MEKK3 PB1 HTS. Alexa488-MEK5 binding to MEKK3; active compounds read low. binding response (% of control), % at 10 µM. actives 1.8% (n = 5,900). AID 1894, 2009;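 active means binding response below 72% of control, or above a set upper limit, though filed actives all read lower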;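 further: lower values mean stronger disruption of MEK5 binding to MEKK3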
Hep lipid conf: hepatocyte lipid droplet accumulation inhibitors, confirmation, imaging, AML12 mouse hepatocytes, single concentration, high-content; shares compounds with Hep lipid drop; BODIPY lipid droplet imaging; droplets induced with 100 µM oleic acid; inhibition, % at 5.2 µM; actives 65% (n = 870); AID 463183, 2010;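 active means inhibition of lipid droplet metric at least 50%, with more than 300 cells in each of four replicates; inconclusive means wells under 300 cells, flagged as toxic or low count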
AML12 tox img: AML12 hepatocyte cytotoxicity, counter-screen for hepatic lipid droplet formation project, imaging, DAPI nuclear morphology imaging. shares compounds with Hep lipid drop. AML12 mouse hepatocytes; active compounds read high; cells fed 100 µM oleate overnight. z-score at 5 µM. actives 3% (n = 870). AID 463200, 2010; in the data active means z-score above about 6.3;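 further: compound exposure lasted overnight at 37 °C before fixation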
AML12 tox ATP: AML12 hepatocyte cytotoxicity, confirmation, cytotoxicity control for hepatic lipid droplet formation project, cell-based, single concentration; AID 463219, 2010; 530 tested, under 10 active; AML12 mouse hepatocyte viability, ATP luminescence; cells loaded with 100 µM oleic acid; cytotoxicity, % at 50 µM; shares compounds with Hep lipid drop;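 active means cytotoxicity above 50% in each of four replicates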;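 further: compound exposure lasted overnight at 37 °C before the ATP read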
Numbers stand for hits; – = inactive; ? = inconclusive; · = no result shown; ! = a repeat was not active; [ ] = remark or other dose.

SMILES | MEKK2mut PB1 HTS | Hep lipid drop | MEKK2wt PB1 HTS | MEKK3 PB1 HTS | MEKK2wt confirm | MEKK2mut confirm | MEKK3 confirm | Hep lipid conf | AML12 tox img | others
Cn1c(=O)c2c(nc(NCCNC(=O)c3ccco3)n2Cc2ccc(Cl)cc2Cl)n(C)c1=O | – | · | – | – | · | · | · | · | ·
Cc1ccc(-n2cc(CN3CCC(CO)(Cc4cccc(C(F)(F)F)c4)CC3)cn2)cc1 | 123 | – | 227 | – | – | – | – | · | ·
CC1Sc2ccc(S(=O)(=O)CCC(=O)NC3CCCC(C)C3C)cc2NC1=O (configuration not stated) | – | – | – | – | · | · | · | · | ·
CSc1ccccc1NC(=O)CSc1nnc(COc2ccccc2)o1 | – | – | – | – | · | · | · | · | ·
CC(=O)c1ccc(NC(=O)CS(=O)(=O)c2cn(CC(=O)N3CCOCC3)c3ccccc23)cc1 | – | – | – | – | · | · | · | · | ·
COc1ccc2c(c1)-c1c(ssc1=S)C(C)(C)N2S(=O)(=O)c1ccc(C)cc1 | – | 50.8 | – | 129.0 | – | – | – | – | –
CCC(=O)Nc1c(-c2ccccc2)c(=O)c2ccccc2n1C | – | – | – | – | · | · | · | · | ·
COc1cccc(C(=O)N(CN2CCCC2=O)c2ccccc2OC)c1 | – | · | – | – | · | · | · | · | ·
CCCCn1c(O)c(/C=C/C=C/C=Nc2ccccc2)sc1=S | – | 60.9 | -5.0 | 21.0[inhibitor] | – | – | 35.0 | – | –
N#CC(C#N)=c1ccc2c(c1)N1C(c3ccccc3)=CC(c3ccccc3)C3CCCCC31N=2 (configuration not stated) | – | 65.0 | – | 27.0[inhibitor] | – | – | 61.0 | – | –
Cc1ccc(NC(=O)C(OC(=O)c2cnc(C)cn2)c2ccccc2)c([N+](=O)[O-])c1 (configuration not stated) | – | – | – | – | · | · | · | · | ·
CCOC(=O)c1ccc(N2CCN(c3ccccc3F)CC2)c(NC(=O)Nc2ccccc2)c1 | – | 52.1 | 30.0[inhibitor] | – | – | – | – | 100.0 | – | AML12 tox ATP=–
Cc1ccc(Cl)cc1NC(=S)N1CCC(c2ccccc2)C1 (configuration not stated) | – | – | – | – | · | · | · | · | ·
Cc1ccccc1OCc1n(CC(=O)OC2CC(C)CCC2C(C)C)c2ccccc2[n+]1C (configuration not stated) | – | 53.9! | 159.0 | – | – | – | – | – | –
COc1ccccc1CNC(=O)CCNC(=O)Cn1ccc2ccccc2c1=O | – | – | – | – | · | · | · | · | ·
Cc1oc(-c2ccccc2Cl)nc1CS(=O)CC(=O)NCc1ccccc1Cl (configuration not stated) | – | – | – | – | · | · | · | · | ·
CNc1c(NC(=O)C2CCC(C)CC2)c(=O)oc2ccccc12 (configuration not stated) | – | – | – | – | · | · | · | · | ·
COCCN1C(=O)/C(=C/c2ccc(N3CCCC3)cc2C)SC1=S | – | 104.6 | 20.0[inhibitor] | – | – | – | 56.0 | 104.9 | –
N=c1scc(-c2ccccc2)n1/N=C/c1ccco1 | 55.0 | 54.5 | – | – | – | – | – | – | –
CCCN1C(=O)/C(=C\C=C2\N(CC)c3ccccc3C2(C)C)SC1=S | 174.0 | 111.2 | 186.0 | – | – | – | – | 114.7 | – | AML12 tox ATP=–
CCOC(=O)C(NC(=O)c1ccccc1)(OCc1ccccc1)C(F)(F)F (configuration not stated) | – | 53.7 | – | 159.0 | – | – | – | 66.0 | – | AML12 tox ATP=–
C#CC(=O)N(c1ccc(OC)c(OC)c1)C(C(=O)NC1CCCC1)c1cccs1 (configuration not stated) | – | 109.5 | – | 125.0 | – | – | – | ? | 34.8
N#CCN1C(=S)N=C(Nc2cccc(Cl)c2)C12CCCCC2 | – | · | – | – | · | · | · | · | ·
CCN(CC)C(=O)CC(c1ccc(OC)cc1)c1c(OC)cc(OC)c2ccc(=O)oc12 (configuration not stated) | – | 64.4 | 145.0 | – | – | – | – | – | –
COc1cc2c3nnc(-c4ccc(F)cc4)c-3cn(Cc3cccc(C)c3)c2cc1OC | 48.0 | 54.3 | 167.0 | – | – | – | – | – | –
SMILES | MEKK2mut PB1 HTS | Hep lipid drop | MEKK2wt PB1 HTS | MEKK3 PB1 HTS | MEKK2wt confirm | MEKK2mut confirm | MEKK3 confirm | Hep lipid conf | AML12 tox img | others
COC(=O)/C(=C\c1ccc2c(c1)c1ccccc1n2C)NC(=O)c1ccccc1 | – | 51.7 | 2.0[inhibitor] | 2.0[inhibitor] | – | – | – | 92.6 | – | AML12 tox ATP=–
COc1cc(N2CCCC2)c(OC)cc1/C=C(/C#N)c1ccc(F)cc1 | – | 50.1 | 53.0[inhibitor] | – | – | – | – | – | –
COc1cc(CNCCN2CCOCC2)ccc1OCc1ccc(Cl)cc1 | – | – | – | – | · | · | · | · | ·
CCOc1ccc(CCNC(=O)C(C)n2nc(C)n3c(cc4occc43)c2=O)cc1OCC (configuration not stated) | – | 57.6 | 69.0[inhibitor] | – | – | – | – | 93.5 | – | AML12 tox ATP=–
CCCN(CC(=O)Nc1ccccc1Br)CC(=O)Nc1ccc(F)c(F)c1F | – | – | – | – | · | · | · | · | ·
C#CCNC(=O)C1=C[C@H](C2CCCCC2)[C@@H](CCCO)[C@H](OCC)O1 | – | – | – | – | · | · | · | · | ·
CCCC1O[C@@H]2C[C@H]3[C@@H]4CCC5=CC(=O)C=C[C@]5(C)[C@H]4[C@@H](O)C[C@]3(C)[C@]2(C(=O)CO)O1 (some centres not stated) | – | 117.6 | – | 70.0[inhibitor] | – | – | – | 113.0 | – | AML12 tox ATP=–
Cc1ccc2[nH]c3c(N4CCc5ccccc5C4)ncnc3c2c1 | – | · | – | – | · | · | · | · | ·
